Data taken from ChEMBL document CHEMBL3352255, “Tailor-made fluorescent trilobolide to study its biological relevance” (J Med Chem, 2014).
pIC50: −log10 of the molar value. Active and inactive are the calls of the source. The calls are words filed in the database; no cut-off is given here.

What was measured:
[1] = Cellular uptake in human MIAPaCa2 cells at 1 uM after 20 mins by fluorescence microscopy; type: ADME, cell-based; details: mia paca-2, 20 min
Outline: (§1)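 Uptake into living cells was followed by fluorescence microscopy at 10, 20 and 40 min and at 1, 3, 5 and 24 h. Green-emitting Bodipy conjugates were given at 1 μM. A Bodipy dye-only stain served as control for dye-driven localisation.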

[2] = Cytotoxicity against human PC3 cells after 48 hrs by WST-1 assay; type: functional, cell-based; details: PC-3, 48 h
Outline: (§2)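 Dark cytotoxicity (no light exposure) by WST-1 tetrazolium-to-formazan conversion reflecting metabolic activity; compounds tested at concentrations up to 50 μM for 24, 48 or 72 h; IC50 taken as concentration giving 50% inhibition of cell viability.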

[3] = tested on: U2OS; assay: Cellular uptake in human U2OS cells at 1 uM after 10 to 20 mins by fluorescence microscopy; type: ADME, cell-based; outline: as §1
[4] = tested on: U2OS; assay: Cytotoxicity against human U2OS cells after 48 hrs by WST-1 assay; type: functional, cell-based; outline: as §2
[5] = tested on: C2C12; assay: Cytotoxicity against mouse C2C12 cells after 48 hrs by WST-1 assay; type: functional, cell-based; details: C2C12, 48 h; outline: as §2
[6] = Cytotoxicity against rat peritoneal cells assessed as reduction in cell viability at 40 uM after 24 hrs by WST-1 assay
[7] = tested on: LNCaP; assay: Cellular uptake in human LNCAP cells at 1 uM after 40 mins to 24 hrs by fluorescence microscopy; type: ADME, cell-based; outline: as §1
[8] = tested on: U2OS; assay: Cellular uptake in human U2OS cells at 2 uM after 0.5 to 24 hrs by fluorescence microscopy; type: ADME, cell-based
Outline: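 U-2 OS live cells were imaged by fluorescence microscopy across a range of conjugate concentrations and time points from 0.5 to 24 h. The intracellular signal plateau was then assessed.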

[9] = tested on: U2OS; assay: Induction of mitochondria fragmentation in human U2OS cells at 1 uM after 10 to 40 mins by fluorescence microscopy; type: functional, cell-based
Outline: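 Live cells were treated with 1 μM Bodipy conjugates for at least 40 min and then co-stained with MitoTracker Red FM (100 nM, 10 min). Imaging by fluorescence microscopy assessed colocalisation with the green signal and the state of the mitochondrial network.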

[10] = tested on: LNCaP; assay: Induction of LPS-induced NO production in human LNCAP cells at 40 uM after 24 hrs using DAR-2 probe by fluorescence assay; type: functional, cell-based
Outline: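 NO in living cells (PC-3, LNCaP, MCF-7, U-2 OS) was imaged by fluorescence microscopy with the NO-specific red-emitting probe DAR-2 after compound stimulation.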

[11] = species on record: Rattus norvegicus; assay: Induction of TNFalpha production in rat peritoneal cells at 10 uM after 24 hrs using by ELISA; type: functional, cell-based
Outline: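 Rat peritoneal cells exposed to compounds at 10 μM for 24 h; secreted TNF-α quantified by ELISA; LPS (1000 pg·mL−1) and parent trilobolide (1 μM) as positive controls; mean ± SEM of two independent experiments, n = 4, compared with untreated cells.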

[12] = Cytotoxicity against human PC3 cells after 24 hrs by WST-1 assay; type: functional, cell-based; details: PC-3, 24 h; outline: as §2
[13] = Cellular uptake in HEK293T cells at 1 uM after 20 mins by fluorescence microscopy; type: ADME, cell-based; details: human, hek-293t; outline: as §1
[14] = tested on: U2OS; assay: Cytotoxicity against human U2OS cells after 72 hrs by WST-1 assay; type: functional, cell-based; outline: as §2
[15] = tested on: LNCaP; assay: Cytotoxicity against human LNCAP cells after 72 hrs by WST-1 assay; type: functional, cell-based; outline: as §2
[16] = tested on: A549; assay: Cellular uptake in human A549 cells at 1 uM after 40 mins to 24 hrs by fluorescence microscopy; type: ADME, cell-based; details: a549, 1 µM; outline: as §1
[17] = tested on: HeLa; assay: Cellular uptake in human HeLa cells at 1 uM after 40 mins to 24 hrs by fluorescence microscopy; type: ADME, cell-based; outline: as §1
[18] = Cellular uptake in HEK293T cells at 1 uM after 40 mins to 24 hrs by fluorescence microscopy; type: ADME, cell-based; details: human, hek-293t; outline: as §1
[19] = tested on: C2C12; assay: Cellular uptake in mouse C2C12 cells at 1 uM after 40 mins to 24 hrs by fluorescence microscopy; type: ADME, cell-based; details: c2c12, 1 µM; outline: as §1

SMILES	Drug uptake [1]	pIC50 [2]	Drug uptake [3]	pIC50 [4]	pIC50 [5]	Activity [6]	Drug uptake [7]	Drug uptake [8]	Activity [9]	Activity [10]	Activity [11]	pIC50 [12]	Drug uptake [13]	pIC50 [14]	pIC50 [15]	Drug uptake [16]	Drug uptake [17]	Drug uptake [18]	Drug uptake [19]
C/C=C(/C)C(=O)O[C@@H]1C[C@H]2C(=C1C)[C@@H]1OC(=O)[C@@](C)(O)[C@@]1(O)[C@@H](OC(=O)CCOCCOCCOCCOCCn1cc(COc3ccc(C4=C5C=CC=[N+]5[B-](F)(F)n5cccc54)cc3)nn1)C[C@]2(C)OC(C)=O	Active	5.51	Active	5.27	5.19	Non-toxic	Active	Active	Active	Active	Active	5.60	Active	5.04	4.69				
C/C=C(/C)C(=O)O[C@@H]1C[C@H]2C(=C1C)[C@@H]1OC(=O)[C@@](C)(O)[C@@]1(O)[C@@H](OC(=O)CCCCn1cc(COc3ccc(C4=C5C=CC=[N+]5[B-](F)(F)n5cccc54)cc3)nn1)C[C@]2(C)OC(C)=O	Active	5.34	Active	4.88	5.12		Active	Active	Active	Active		5.38	Active	5.04	< 4.30	Active	Active	Active	Active
